Results reported in publication PMC8383301 (Molecular Pharmaceutics, 2021).
Entries after “also recorded” stand apart in the source; their conditions may differ. Like-named read-outs stand apart in the source and are kept apart here.

What was measured:
[1] = system: P-gp; conditions: isolated brain capillaries in vitro; cited from earlier work
[2] = system: P-gp; conditions: long-term exposure (60 days); rat brain microvascular endothelial cells in vitro; cited from earlier work
[3] = system: P-glycoprotein (P-gp); set-up: species or system Wistar rats; conditions: rat, in vivo
[4] = system: P-gp; conditions: colo-320 cells; cited from earlier work
[5] = system: pregnane X receptor (PXR); experiment: Western blot of PXR expression in whole-brain tissue; type: in vivo, Wistar rats
How it was run: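 Male Wistar rats (RjHan:WI) got a single i.v. tail-vein dose of 4.5 or 6 mg/kg (n = 6 each) or vehicle (n = 6) under isoflurane, 24 h before scanning. The vehicle was 5% DMSO, 10% PEG 300 and 85% water. Whole-brain tissue was extracted in cold RIPA with protease inhibitors (~10:1 v/w). Semidry transfer to PVDF ran 2 h; blocking was 1 h in 3% BSA/TBST. PXR was normalised to histone H3, and group means to control.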

[6] = rat, in vivo, 4.5 mg/kg
[7] = Safety of MC111 administration to rats; type: in vivo; conditions: 6 mg/kg dose
[8] = system: breast cancer resistance protein (BCRP); conditions: colo-320 and MCF7 cells; cited from earlier work
[9] = system: P-gp; conditions: SW480 human colon adenocarcinoma cells; cited from earlier work
[10] = system: P-glycoprotein (P-gp); experiment: Western blot of P-gp expression in whole-brain tissue; type: in vivo, Wistar rats; conditions: MC111 4.5 or 6 mg/kg, 24 h
[11] = system: P-gp; conditions: transgenic mouse model of human AD; treatment for 7 days; cited from earlier work
[12] = system: P-gp; conditions: caco-2 cells; cited from earlier work
[13] = system: P-gp; conditions: enriched diet; mice models of AD; cited from earlier work

CO[C@H]1/C=C/O[C@@]2(C)Oc3c(C)c(O)c4c(O)c(c(/C=N/N5CCN(C)CC5)c(O)c4c3C2=O)NC(=O)/C(C)=C\C=C\[C@H](C)[C@H](O)[C@@H](C)[C@@H](O)[C@@H](C)[C@H](OC(C)=O)[C@@H]1C [rifampin]
P-gp expression and function [1]: increase

O=C1NC(=O)C(c2ccccc2)(c2ccccc2)N1 [phenytoin]
P-gp expression levels and P-gp function [2]: increased

CC(C)=CCC[C@]1(C)[C@@H](CC=C(C)C)C[C@@]2(CC=C(C)C)C(=O)[C@]1(C(=O)C(C)C)C(=O)C(CC=C(C)C)=C2O [hyperforin]
P-gp expression and function [1]: increase

Oc1ccc(-c2ccc(CN3CCN(C4CCCCC4)CC3)cc2)cc1 [MC111, 4′-((4-cyclohexylpiperazin-1-yl)methyl)-[1,1′-biphenyl]-4-ol]
SUV–TAC of the whole brain, differences among the groups [3]: did not find any significant differences | decrease of whole-brain K1 compared to the low-dose group [3]: 29% | SUV40–60 min of the whole brain ([3]; 4.5 mg/kg): 0.45 ± 0.02 | decrease of VT and K1 values compared to the control group ([3]; 4.5 mg/kg): not statistically significant | decrease of whole-brain K1 compared to controls ([3]; 4.5 mg/kg): 7% | decrease of whole-brain VT compared to controls ([3]; 4.5 mg/kg): 6% | K1 and VT values compared to the control group ([3]; 6 mg/kg): significant reduction | decrease of whole-brain K1 compared to controls ([3]; 6 mg/kg): 34% | [3H]verapamil efflux (P-gp function) [4]: increase | PXR expression levels, treated vs control [5]: did not detect any increase | PXR expression levels ([5]; high-dose group, MC111 6 mg/kg): tendency to lower levels | Ke vs control group [6]: no significant differences | safety of administration [7]: safely administered | BCRP function and expression [8]: activates | P-gp expression [9]: increases | P-gp expression, treated vs control [10]: did not detect changes; also recorded: no significant differences

CC(=O)[C@H]1[C@H](C#N)C[C@H]2[C@@H]3CC=C4C[C@@H](O)CC[C@]4(C)[C@H]3CC[C@@]21C [pregnenolone-16α-carbonitrile]
P-gp function [11]: restored

CCC1(c2ccccc2)C(=O)NC(=O)NC1=O [phenobarbital]
P-gp expression levels and P-gp function [2]: increased

COc1cc2c(c(OC)c1OC)-c1ccc(OC)c(=O)cc1[C@@H](NC(C)=O)CC2 [colchicine]
P-gp expression [12]: increased | P-gp function [12]: without increasing

NC(=O)N1c2ccccc2C=Cc2ccccc21 [carbamazepine]
P-gp expression levels and P-gp function [2]: increased

C=C1/C(=C\C=C2/CCC[C@]3(C)[C@@H]([C@H](C)CCCC(C)(C)O)CC[C@@H]23)C[C@@H](O)C[C@@H]1O [1,25-Dihydroxyvitamin D3]
Aβ deposition [13]: reduced | P-gp function [13]: induced

CCCC(CCC)C(=O)O [valproic acid]
P-gp expression levels and P-gp function [2]: increased
